Screening data: PubChem, The Scripps Research Institute Molecular Screening Center
Hits are enriched below; roughly 4.5% of the tested compounds scored in any of these assays.
CHO parental Ca – counter-screen: ATP calcium response change in parental CHO cells. inhibition, % at 5.6 µM. 330,000 tested, 0.63% active. parental CHO-K1, ATP-induced calcium, Fluo-8 fluorescence;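 active = inhibition above that plate's mean sample inhibition plus 3 SD, cut at about 26% in these data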;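 note: 0% = ATP-challenged DMSO wells and 100% = DMSO wells without ATP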
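Material – parental CHO cells · Reagent – ATP stimulus · Compound – single nominal dose of 5.6 µM per compound · Detection – Fluo-8 fluorescence · Read-out basis – percent inhibition of calcium signal · Controls – ATP-challenged DMSO wells low, unchallenged DMSO wells high · Repeats – no replicates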
TAAR1 agonist – human TAAR1 agonism; activation, % at 3 µM; Q96RJ0; 360,000 tested, 0.99% active; CHO RD-HGA16 TAAR1, Fluo-8 calcium fluorescence; vehicle wells 0%, saturating PEA agonist 100%;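 active = activation above the mean activation of all test compounds in the run plus 3 SD, cut at about 38% in these data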
Target sequence (Q96RJ0 whole entry, looked up): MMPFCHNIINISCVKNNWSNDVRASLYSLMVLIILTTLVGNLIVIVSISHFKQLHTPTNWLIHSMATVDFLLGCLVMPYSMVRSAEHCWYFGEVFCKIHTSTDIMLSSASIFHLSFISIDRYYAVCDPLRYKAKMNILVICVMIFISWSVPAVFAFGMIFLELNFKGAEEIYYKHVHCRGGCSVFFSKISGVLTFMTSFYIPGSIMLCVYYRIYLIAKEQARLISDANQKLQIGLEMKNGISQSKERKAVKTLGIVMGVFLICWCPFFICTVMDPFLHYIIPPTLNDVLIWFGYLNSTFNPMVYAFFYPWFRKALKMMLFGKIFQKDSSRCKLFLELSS
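Test system: RD-HGA16 (CHO) cells co-expressing Gα16 and hTAAR1; dosing: one-point dosing at 3 µM (nominal); timing: 17-24 h seeding, 75 min 37 °C dye, 30 min RT; signal: kinetic Fluo-8 calcium fluorescence; read-out basis: % activation relative to PEA EC100 response; controls: DMSO and PEA EC100; replicates: n 1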
OX1R antag-1 – blocks the human orexin 1 receptor; CHO/OX1R cells, Fluo-8 calcium fluorescence, orexin A; AID 434989; inhibition, % at 5 µM; 330,000 tested, 0.43% active;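 active = inhibition above its plate's threshold, mean inhibition of all tested compounds on the plate plus 3 SD, cut at about 37% in these data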;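 note: 0% = orexin A challenge wells and 100% = SB-334867-A antagonist wells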
TAAR1 antagonist – human TAAR1 antagonism; inhibition, % at 3 µM; CHO RD-HGA16 TAAR1, Fluo-8 calcium fluorescence, antagonist; AID 624466; 360,000 tested, 1.5% active; Q96RJ0;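 active = inhibition above a per-plate cutoff, the mean inhibition of test compounds on that plate plus 3 SD, cut at about 49% in these data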;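 note: 0% = DMSO plus EC80 beta-PEA response and 100% = DMSO alone without agonist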
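Material: CHO RD-HGA16 cells bearing hTAAR1; compound dosing: one-point dosing, 3 µM nominal final; schedule: dye loading 75 min at 37 °C, then 30 min room temperature; measured by: calcium fluorescence with Fluo-8; control set: vehicle and agonist controls; replication: n of 1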
OX1R antag-2 – antagonists of human orexin 1 receptor (OX1R); inhibition, % at 6.6 µM; 330,000 tested, 1.8% active; OX1R-expressing cells, FRET antagonist read-out; O43613; in the data active = inhibition mostly above about 38%, no sharp cut-off; inactive = mostly below about 40%;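 note: 0% = agonist challenge alone and 100% = reference antagonist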
GPR7 antagonist – human neuropeptides B/W receptor 1 antagonism. P48145. GPR7-expressing cells, fluorescence antagonist assay. inhibition, % at 4.4 µM. 290,000 tested, 1.1% active; in the data active = inhibition above about 16%, passing the limit was not always enough;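 note: cells stimulated with the agonist NPW; 0% = agonist with vehicle and 100% = vehicle without agonist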
Active calls of the source: *; . = not tested or not shown.

SMILES	CHO parental Ca	TAAR1 agonist	OX1R antag-1	TAAR1 antagonist	OX1R antag-2	GPR7 antagonist
O=C(Nc1ccccc1)c1snc2c(=O)[nH]cnc12	-16	1	-25	2	74*	-1
COc1ccc(C=CC(=O)c2c(N)n(C)c(=O)n(C)c2=O)cc1	.	1	.	-3	.	.
COc1ccc(C(=O)NCC(=O)OCC(=O)Nc2ncc(Cl)cc2Cl)cc1[N+](=O)[O-]	-22	3	-29	9	9	.
COc1ccc(NS(=O)(=O)c2cc(NC(=O)c3cncc(Br)c3)ccc2OC)cc1	-19	23	17	50*	5	.
Cc1nc(NC(=O)c2oc3ccccc3c2C)sc1C(=O)N(C)C	-6	3	12	20	54*	-5
COc1ccc(C(=O)OCC(=O)c2c[nH]c3ccccc23)cc1OC	-11	7	18	21	32*	.
Cc1ccc(S(=O)(=O)/N=C2/NC(=O)/C(=C\c3ccccc3)S2)cc1	10	-2	4	15	33*	.
COc1ccc(CCNC(=O)CC2(CC3=NS(=O)(=O)c4ccccc4N3)CCCC2)cc1OC	-12	2	-27	3	11	-2
O=C(Cn1ncc2ccccc21)N1CCN(c2cccc(C(F)(F)F)c2)CC1	-13	44*	-7	9	-2	6
COC(=O)[C@]12C[C@H](CC(=O)N3CCC(c4ccccc4)CC3)C(=O)N(Cc3ccccc3)C1=C[C@H](C1CCCC1)O[C@@H]2C	.	-1	.	-26	.	.
Cc1cc(C)c2c(=O)n(CC(=O)N3CCC(Cc4ccccc4)CC3)sc2n1	.	.	.	.	.	-1
c1ccc(-c2cc3cc4c(cc3cn2)OCO4)cc1	-20	19	39	12	72*	.
CCCC(=O)OC[C@H]1CN([C@H](C)c2ccccc2)S(=O)(=O)c2c(F)cccc2O1	.	-1	.	9	.	.
N/C(Cc1ccc(Cl)c(Cl)c1)=N\OC(=O)c1cccs1	-4	1	-12	13	4	20*
CCOC(=O)CC1(O)CSc2nc(N)cc(=O)n21 (centres undefined)	.	3	.	-22	.	.
Cc1ccccc1-c1cccc2c3c([nH]c12)[C@@H]1C[C@H]2[C@@H](C(=O)N1CC3)[C@H](C)ON2C	.	4	.	39	.	.
COC(=O)[C@]12CCCCC=C1N(CCC1=CCCCC1)C(=O)[C@H](CC(=O)NCCc1ccccc1OC)C2	.	34	.	40	.	.
CC1=C(C(=O)N2CCOCC2)CC(CC(=O)NCCCCc2ccccc2)C(=O)N1CCC1=CCCCC1 (centres undefined)	.	6	.	-4	.	.
CC1(C)N([O-])C(c2cccs2)=C[N+]1=O	29*	4	-5	-9	7	0
CC(C)C1C(C#N)=C(N)Oc2n[nH]c(-c3ccc4ccccc4c3)c21 (centres undefined)	34*	22	42	32	-4	-8
Cc1ccccc1-c1cc(C(=O)NCc2cccc(C(F)(F)F)c2)n(CC2CC(c3cccnc3)=NO2)n1 (centres undefined)	-16	13	-7	55*	7	.
COc1ccc(/C=C(\NC(=O)c2ccco2)C(=O)NCCc2nc3ccccc3[nH]2)cc1	-23	0	32	-41	46*	-18
CC1CCN(S(=O)(=O)c2ccc(C(=O)NCc3ccc4c(c3)OCO4)cc2)CC1	-4	17	-22	58*	-2	7
COc1ccc(Nc2ncccc2C(=O)Nc2ccccc2)cc1	50*	16	-19	12	5	15
CCCCCCCN(c1ccccc1)[C@@H]1C[C@H]2CCCC(=O)N3CC[C@@H](C1)[C@@H]23	.	18	.	20	.	.
O=C(COC(=O)c1ccc(Cl)c([N+](=O)[O-])c1)NC1CCCC1	-8	1	-10	4	17	-5
Cc1[nH]c2ccccc2c1C(=O)CSc1nc2ccccc2c(=O)n1CCCN1CCOCC1	8	48*	-5	71*	22	8
Cc1ccc(S(=O)(=O)NCc2ccncc2)cc1C	33*	5	41*	26	64	8
